Screening results from PubChem BioAssay.
Sampled rows, rich in hits. Any-hit rate of the full collection: about 3.1%.
OX1R antag-1: OX1R (HCRTR1) antagonists, primary screen, fluorescence, CHO/OX1R cells, Fluo-8 calcium, orexin A | Fluo-8 calcium fluorescence | inhibition, % at 5 µM | 0.43% of 330,000 active | AID 434989, 2010;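 active = inhibition above its plate's threshold, mean inhibition of all tested compounds on the plate plus 3 SD, cut at about 37% in these data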
GPR7 antagonist: GPR7 receptor antagonists, primary screen, cell-based, fluorescence, single concentration; GPR7-expressing cells, fluorescence antagonist assay; 1.1% of 290,000 active; inhibition, % at 4.4 µM; in the data active = inhibition above about 16%, passing the limit was not always enough;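 note: cells stimulated with the agonist NPW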
Target sequence (P48145 whole entry, looked up): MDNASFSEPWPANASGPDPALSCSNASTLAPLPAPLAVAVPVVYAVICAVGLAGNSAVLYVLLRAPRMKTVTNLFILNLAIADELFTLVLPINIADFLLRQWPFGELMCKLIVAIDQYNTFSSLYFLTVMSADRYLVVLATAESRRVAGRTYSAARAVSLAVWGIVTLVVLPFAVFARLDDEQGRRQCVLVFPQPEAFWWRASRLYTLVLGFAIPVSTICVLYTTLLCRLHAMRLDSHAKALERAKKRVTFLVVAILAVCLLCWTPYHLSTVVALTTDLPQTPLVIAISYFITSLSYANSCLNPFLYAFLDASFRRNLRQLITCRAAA
GalR3 antag: GalR3 antagonists in HEK293 cells, primary screen, cell-based, fluorescence readout; Galanin receptor type 3 (Homo sapiens), O60755; HEK293 GalR3-CNG cAMP membrane potential fluorescence; galR3 body fused to GalR1 C-terminus; inhibition, % at 3 µM; 0.44% of 360,000 active; AID 651719, 2012;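 active = inhibition above the screen-wide average plus 3 SD, cut at about 13% in these data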;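 note: forskolin and galanin both at EC90 stimulate the cells; cAMP rise reported by CNG channel membrane potential dye signal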
Target sequence (O60755 1-299 limits assumed): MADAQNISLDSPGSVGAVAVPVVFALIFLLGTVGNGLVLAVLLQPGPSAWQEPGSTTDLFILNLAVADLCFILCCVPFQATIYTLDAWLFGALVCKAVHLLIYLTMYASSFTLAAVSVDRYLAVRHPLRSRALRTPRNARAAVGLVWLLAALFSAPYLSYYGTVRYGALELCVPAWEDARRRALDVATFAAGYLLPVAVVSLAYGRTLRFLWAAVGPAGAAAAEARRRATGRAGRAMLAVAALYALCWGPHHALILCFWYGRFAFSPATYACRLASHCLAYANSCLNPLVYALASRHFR
CHO parental Ca: ATP-evoked calcium signal inhibitors, parental CHO, primary screen, counter-screen for OX1R antagonist project, cell-based, fluorescence, Fluo-8 calcium dye; inhibition, % at 5.6 µM; 0.63% of 330,000 active; parental CHO-K1, ATP-induced calcium, Fluo-8 fluorescence; AID 463079, 2010;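 active = inhibition above that plate's mean sample inhibition plus 3 SD, cut at about 26% in these data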
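Test system: parental CHO cells; detection: calcium-sensitive Fluo-8 fluorescence; evaluation: percent inhibition of calcium signal; also added: ATP as calcium-mobilizing challenge; repeats: one well per compound; control set: ATP-challenged DMSO wells low, unchallenged DMSO wells high; compound: single nominal dose of 5.6 µM per compound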
OX1R antag-2: antagonists of human orexin 1 receptor (OX1R); OX1R-expressing cells, FRET antagonist read-out; Orexin/Hypocretin receptor type 1 (Homo sapiens), O43613; 1.8% of 330,000 active; inhibition, % at 6.6 µM; in the data active = inhibition mostly above about 38%, no sharp cut-off; inactive = mostly below about 40%
Numbers stand for hits; - = inactive; . = no result shown.

SMILES	OX1R antag-1	GPR7 antagonist	GalR3 antag	CHO parental Ca	OX1R antag-2
COC(=O)[C@]12C[C@H](CC(=O)N3CCCC3)C(=O)N(Cc3ccccc3)C1=C[C@H](C(C)(C)C)O[C@@H]2C	.	.	-	.	.
O=C(CNc1ccccc1)N/N=C/c1ccc([N+](=O)[O-])o1	-	-	-	-	51.1
COc1ccc(CNC(=O)c2nnn(Cc3ccc(OC)cc3)c2N)cc1	-	-	-	-	-
O=C(NCC(=O)N1CCCCC1)c1ccc2ccccc2c1	-	-	-	-	-
CCOc1ccc(NC(=O)CSc2nnc(NC(=O)C3CC3)s2)cc1	-	-	-	-	-
O=C(Nc1cc([N+](=O)[O-])ccc1C(=O)NCCN1CCOCC1)c1ccccc1	-	-	-	-	75
O=C(/C(=C/c1ccc(Cl)cc1)c1nc2ccccc2[nH]1)c1cccs1	-	24.9	.	-	-
COc1cccc(OC)c1C(=O)NC(=S)Nc1cc(-c2nc3ccccc3[nH]2)ccc1Cl	-	-	-	-	74
O=C(CCCCCN1C(=O)c2cccc3cccc(c23)C1=O)NCCO	-	-	-	-	52
COCCN1C(=O)c2ccc(C(=O)Nc3nccs3)cc2C1=O	-	-	-	-	46
COc1ccc(NC(=O)c2ccco2)c2ccccc12	.	-	-	.	.
OC(c1ccccc1)(c1ccccc1)C1CCN(CCCOc2ccc(-c3cccnc3)cc2)CC1	.	.	-	.	.
COC(=O)/C(=C\c1ccc(O)cc1)c1nc2ccccc2[nH]1	-	-	-	-	-
COCc1cc(=O)[nH]c(Cc2c(Cl)cccc2Cl)n1	-	-	-	-	-
Oc1cccc2c3c(oc12)CCCC3	-	.	-	-	-
CCc1noc(C)c1C(=O)N1CCN(S(=O)(=O)c2ccc(Br)cc2Cl)CC1	-	.	-	-	-
CCC(NC(=O)C1C2C=CC(C2)C1C(=O)O)c1ccc(C)cc1 (stereo not given)	-	-	-	-	-
O=C1c2cccc3cccc(c23)C(=O)N1Cc1cccnc1	-	-	-	-	-
COc1ccc2cc3cc(C(=O)NCC4CCCO4)oc3nc2c1 (stereo not given)	-	-	-	-	74
COc1ccc(C(=O)OCC(=O)Nc2ncc([N+](=O)[O-])s2)cc1OC	-	.	-	-	-
O=C(CSc1ccccc1)N1CCc2ccccc21	-	-	-	-	-
CCN(CC)S(=O)(=O)c1ccc(NC(=O)CNC2CCCCC2)cc1	-	-	-	-	-
CCn1cc(SCC(=O)N2CCc3ccccc32)c2ccccc21	-	-	.	32	36
COc1cc2c(C(=O)N3CCOCC3)c(CSc3ccccc3)n(C)c2cc1Br	-	-	-	-	56
Cc1cc(/C=C2/C(=N)N3C(=NC2=O)SN=C3S(C)(=O)=O)c(C)n1-c1ccccc1F	-	-	-	-	46.7
SMILES	OX1R antag-1	GPR7 antagonist	GalR3 antag	CHO parental Ca	OX1R antag-2
O=c1ccc2c(-c3ccccc3)c3ccc(O)cc3oc-2c1	107	-	-	101	-
CCN(CC)S(=O)(=O)c1ccc(Oc2ccc(S(=O)(=O)N(CC)CC)cc2)cc1	-	-	-	58	-
O=C(CSc1ccc([N+](=O)[O-])cc1)Nc1cccc(S(=O)(=O)Nc2ccccc2F)c1	-	-	-	46.4	-
Cc1ccc(S(=O)(=O)n2ccc3c(OCCOCCNCc4ccc(F)cc4)cccc32)cc1	-	-	-	39	-
O=C(CN1CC(c2ccccc2)CC1=O)OCc1cccc(Br)c1 (stereo not given)	-	-	-	-	-
CCN1/C(=C/c2ccc3ccccc3[n+]2CC)C=Cc2ccccc21	-	53	53	71	100
COc1cc(NC(=O)c2ccccc2-c2ccccc2)cc(OC)c1	-	-	-	-	57
O=C(c1ccco1)N1CCN(S(=O)(=O)c2ccc(C3CCCCC3)cc2)CC1	-	-	-	-	-
CC1CCN(C(=O)C(NS(=O)(=O)c2cccc3nsnc23)C(C)C)CC1 (stereo not given)	-	-	-	-	43
Cc1c(C(=O)Nc2nonc2-c2ccc(F)cc2)oc2ccc(F)cc12	-	-	-	-	49
Cc1nnc(NC(=O)c2sc3nc(-c4cccs4)cc(C(F)(F)F)c3c2N)s1	84.8	-	-	42.1	-
CN(C)c1ccc(/C=N/N(CCO)C2=NS(=O)(=O)c3ccccc32)cc1	47.5	-	-	52.6	-
Cc1onc(-c2ccccc2Cl)c1C(=O)Nc1ccc(-c2cn3cccnc3n2)cc1	-	-	.	-	46.4
CCCCN(C(=O)CCC(=O)Nc1cc(C)on1)C(C(=O)NC1CCCC1)c1ccccc1OCC (stereo not given)	-	-	-	-	76
CC1CCN(C(=O)C(NS(=O)(=O)c2cccc3nsnc23)c2ccccc2)CC1 (stereo not given)	-	-	-	-	-
Nc1ccc(-c2c3ccc(=O)cc-3oc3cc(O)ccc23)cc1C(=O)O	84	-	-	70	69
O=C(CCNC(=O)c1ccco1)Nc1ccc(OC(F)F)cc1	-	-	-	-	-
O=C(Cn1c(=O)oc2cc(S(=O)(=O)N3CCCCCC3)ccc21)NC1CCCCCCC1	-	-	-	-	-
CC1Cc2ccccc2N1C(=O)c1ccc(N2CCCCC2)c([N+](=O)[O-])c1 (stereo not given)	-	-	-	-	50
O=C1c2cccc(NCCNCCO)c2C(=O)c2cccc(NCCNCCO)c21	.	.	-	.	.
CC(C)CC(c1nnnn1C(C)(C)C)N1CCN(C2CCCC2)CC1 (stereo not given)	-	17.8	-	-	-
CC(=O)Nc1ccc(S(=O)(=O)Oc2ccccc2N2CCCCC2)cc1	-	20	-	-	-
O=C(NN=Cc1ccc(O)cc1)C(=O)NN=Cc1ccc(O)cc1	.	.	-	.	.
CC(C)(C)c1cc[n+](C2=C([O-])c3ccccc3C(=O)/C2=N\S(=O)(=O)c2cccs2)cc1	-	-	-	-	77
Cc1ccc(C(=O)Nc2cccc3cccnc23)cc1C	-	-	-	-	68
CCCc1cc2c(OC)ccc(O)c2c(=O)n1C	.	.	-	.	.
CN(c1ccccc1)S(=O)(=O)c1ccc(C(=O)N2CCc3ccccc3C2)cc1	-	20	-	-	-
COc1ccccc1/C(O)=C(\C#N)c1nc2ccccc2[nH]1	-	-	-	-	-
CCNC(=O)Cc1c(OC)ccc2cc(Br)ccc12	-	-	-	-	-
COc1ccc(-c2cn3cccc(C)c3n2)cc1Br	-	-	-	-	74
